Six compounds from ChEMBL document CHEMBL1138372, “Design, synthesis, and biological evaluation of new (2E,6E)-10-(dimethylamino)-3,7-dimethyl-2,6-decadien-1-ol ethers as inhibitors of human and Trypanosoma cruzi oxidosqualene cyclase” (Bioorg Med Chem Lett, 2007) can be followed below.

Test [1] relates to NIH3T3. The experiment in a line: Inhibition of sterol biosynthesis in Swiss Albino mouse 3T3 cells assessed as incorporation of [2-14C]acetate in squalene at 1 uM. In kind it is functional. Also on record: scale not given: the % may be the effect or the level left. In short, it runs like this:
(§1)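 3T3 fibroblasts (7×10^4 cells) were grown 24 h in DMEM with 10% lipid-depleted serum, then preincubated 3 h with inhibitor. [2-14C]acetate (1 uCi/well) was added for a further 3 h. Cells were lysed in 0.1 N NaOH and saponified in methanolic KOH (1 h, 80 °C). Nonsaponifiable lipids were extracted and separated by TLC against sterol standards. Label is given as % of total radioactivity in sterols, mean ± SD of two experiments in duplicate.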

In test [2] the test system is NIH3T3. In words: Inhibition of sterol biosynthesis in Swiss Albino mouse 3T3 cells assessed as incorporation of [2-14C]acetate in 2,3-oxidosqualene at 1 uM. Also on record: scale not given: the % may be the effect or the level left. In kind it is functional. The method, boiled down: as §1
The target of test [3] is T1, Lanosterol synthase (Homo sapiens, UniProt P48449).
T1 sequence (P48449 whole entry): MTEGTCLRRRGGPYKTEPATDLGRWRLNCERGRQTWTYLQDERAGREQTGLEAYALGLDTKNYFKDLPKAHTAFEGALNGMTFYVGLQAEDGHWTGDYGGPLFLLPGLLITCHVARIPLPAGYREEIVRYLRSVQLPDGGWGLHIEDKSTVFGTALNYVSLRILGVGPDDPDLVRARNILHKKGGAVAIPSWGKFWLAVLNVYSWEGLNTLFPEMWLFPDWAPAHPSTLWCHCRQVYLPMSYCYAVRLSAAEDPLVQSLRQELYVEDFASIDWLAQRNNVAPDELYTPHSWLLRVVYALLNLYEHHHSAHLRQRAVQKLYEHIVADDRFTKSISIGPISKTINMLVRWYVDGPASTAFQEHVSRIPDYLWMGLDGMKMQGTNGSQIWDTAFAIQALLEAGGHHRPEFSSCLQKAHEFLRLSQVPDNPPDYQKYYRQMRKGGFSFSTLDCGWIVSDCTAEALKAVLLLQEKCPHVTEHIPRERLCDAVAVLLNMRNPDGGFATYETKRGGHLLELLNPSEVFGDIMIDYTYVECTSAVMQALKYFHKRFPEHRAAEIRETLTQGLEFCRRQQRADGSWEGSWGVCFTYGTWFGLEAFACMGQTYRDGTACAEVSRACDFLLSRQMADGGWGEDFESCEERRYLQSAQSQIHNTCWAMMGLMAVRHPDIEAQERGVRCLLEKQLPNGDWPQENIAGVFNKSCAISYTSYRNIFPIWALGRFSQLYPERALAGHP
In words: Inhibition of human oxidosqualene cyclase expressed in Pichia pastoris cells.

Test [4] is described as follows: Inhibition of Trypanosoma cruzi oxidosqualene cyclase.
For test [5], the system named is NIH3T3. The experiment in a line: Inhibition of sterol biosynthesis in Swiss Albino mouse 3T3 cells assessed as incorporation of [2-14C]acetate in […]-dioxidosqualene at 1 uM. In kind it is functional. The arrangement: scale not given: the % may be the effect or the level left. In short, it runs like this: as §1
In test [6] the test system is NIH3T3. The experiment in a line: Inhibition of sterol biosynthesis in Swiss Albino mouse 3T3 cells assessed as incorporation of [2-14C]acetate in cholesterol at 1 uM. In kind it is functional. The arrangement: scale not given: the % may be the effect or the level left. In short, it runs like this: as §1
For test [7], the target named is T2, Lanosterol synthase ERG7 (Saccharomyces cerevisiae S288c) (UniProt P38604).
T2 sequence (whole entry): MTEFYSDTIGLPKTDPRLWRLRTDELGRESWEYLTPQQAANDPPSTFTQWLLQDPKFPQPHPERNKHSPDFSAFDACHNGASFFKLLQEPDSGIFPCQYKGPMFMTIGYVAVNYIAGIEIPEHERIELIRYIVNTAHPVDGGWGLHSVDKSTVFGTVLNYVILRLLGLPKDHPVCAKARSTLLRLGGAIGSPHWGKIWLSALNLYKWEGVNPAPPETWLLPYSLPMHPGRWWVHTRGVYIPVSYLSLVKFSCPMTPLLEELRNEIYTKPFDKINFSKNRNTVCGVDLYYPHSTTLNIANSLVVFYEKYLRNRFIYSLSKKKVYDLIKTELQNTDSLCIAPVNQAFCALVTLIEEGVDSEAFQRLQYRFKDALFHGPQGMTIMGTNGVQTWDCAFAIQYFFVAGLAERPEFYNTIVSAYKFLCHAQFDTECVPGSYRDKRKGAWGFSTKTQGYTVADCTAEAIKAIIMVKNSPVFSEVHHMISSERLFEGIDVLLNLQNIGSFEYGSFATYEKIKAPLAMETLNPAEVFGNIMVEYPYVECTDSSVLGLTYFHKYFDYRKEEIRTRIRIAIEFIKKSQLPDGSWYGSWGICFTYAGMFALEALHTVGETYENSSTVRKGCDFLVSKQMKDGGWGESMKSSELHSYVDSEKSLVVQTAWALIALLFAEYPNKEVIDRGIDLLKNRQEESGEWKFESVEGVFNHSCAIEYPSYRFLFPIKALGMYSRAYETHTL
In words: Inhibition of Saccharomyces cerevisiae oxidosqualene cyclase at 10 uM.

Test [8] deals with T3, Lanosterol synthase (Pneumocystis carinii, UniProt Q96WJ0).
T3 sequence (Q96WJ0 whole entry): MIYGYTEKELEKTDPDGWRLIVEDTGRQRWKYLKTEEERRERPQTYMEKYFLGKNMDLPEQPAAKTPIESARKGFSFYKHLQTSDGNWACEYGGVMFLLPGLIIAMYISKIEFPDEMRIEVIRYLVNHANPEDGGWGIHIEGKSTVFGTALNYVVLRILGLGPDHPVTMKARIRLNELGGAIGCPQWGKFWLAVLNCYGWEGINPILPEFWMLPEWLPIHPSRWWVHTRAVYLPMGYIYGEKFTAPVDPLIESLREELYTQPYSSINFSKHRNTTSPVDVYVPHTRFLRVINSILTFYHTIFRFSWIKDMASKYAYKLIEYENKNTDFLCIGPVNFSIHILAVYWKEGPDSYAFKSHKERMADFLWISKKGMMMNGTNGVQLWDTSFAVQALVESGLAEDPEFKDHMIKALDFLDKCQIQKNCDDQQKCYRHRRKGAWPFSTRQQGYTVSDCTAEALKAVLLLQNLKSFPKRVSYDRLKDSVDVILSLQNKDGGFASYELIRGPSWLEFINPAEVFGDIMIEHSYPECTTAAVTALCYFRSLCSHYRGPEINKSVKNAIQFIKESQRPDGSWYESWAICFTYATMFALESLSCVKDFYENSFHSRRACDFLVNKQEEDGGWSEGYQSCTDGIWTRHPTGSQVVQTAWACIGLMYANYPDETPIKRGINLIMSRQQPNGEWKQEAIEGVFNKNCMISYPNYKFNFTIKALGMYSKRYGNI
The experiment in a line: Inhibition of Pneumocystis carinii oxidosqualene cyclase.

The test system of test [9] is NIH3T3. The experiment in a line: Inhibition of sterol biosynthesis in Swiss Albino mouse 3T3 cells assessed as incorporation of [2-14C]acetate in lanosterol at 1 uM. In kind it is functional. The arrangement: scale not given: the % may be the effect or the level left. In short, it runs like this: as §1
Test [10] deals with T4, Lanosterol synthase (Homo sapiens) (UniProt P48449).
T4 sequence (whole entry): T1 sequence (P48449 whole entry)
In words: Inhibition of human oxidosqualene cyclase expressed in Pichia pastoris cells at 10 uM.

Test [11] has as its system NIH3T3. In words: Inhibition of sterol biosynthesis in Swiss Albino mouse 3T3 cells assessed as decrease in incorporation of [2-14C]acetate in cholesterol at 50 uM. In kind it is functional. The arrangement: scale not given: the % may be the effect or the level left. The method, boiled down:
as §1

For test [12], the target named is T5, Lanosterol synthase (Pneumocystis carinii) (UniProt Q96WJ0).
T5 sequence (whole entry): T3 sequence (Q96WJ0 whole entry)
In words: Inhibition of Pneumocystis carinii oxidosqualene cyclase at 10 uM.

A further test relates to Trypanosoma cruzi. The experiment in a line: Inhibition of Trypanosoma cruzi oxidosqualene cyclase at 10 uM.
In another test the target is T6, Lanosterol synthase ERG7 (Saccharomyces cerevisiae S288c, UniProt P38604).
T6 sequence (P38604 whole entry): T2 sequence (whole entry)
In words: Inhibition of Saccharomyces cerevisiae oxidosqualene cyclase.

Each structure is given as a SMILES string. Calls of active or inactive are those of the source. No cut-off for these calls is given here.

The term IC50 denotes the concentration needed to halve the response being measured. One may read the inhibition as the percentage by which the read-out fell short of the control. With `C/C(=C\COCCCc1ccc(-c2ccccc2)cc1)CC/C=C(\C)CCCN(C)C`, the Activity with NIH3T3 [1] came to 4.9%; in the test on NIH3T3 [2], 17.5%; in the test with NIH3T3 [5], 18%; in the test with NIH3T3 [6], 53.2%; with NIH3T3 [9], 6.4%. The IC50 is 4500 nM at Lanosterol synthase [3], 7400 nM in [4] and 1700 nM at Lanosterol synthase [8]. In addition, the inhibition in [7] was below 20%.

Turning to `C/C(=C\CO)CC/C=C(\C)CCCN(C)C`, the Activity in the test with NIH3T3 [1] amounted to 4.1%; in the test with NIH3T3 [2], 3.9%; in the test on NIH3T3 [11], 30%; with NIH3T3 [5], 1.3%; in the test on NIH3T3 [6], 88.2%; with NIH3T3 [9], 2.5%. Moreover, the inhibition (in [10]; in [12]; in the test with Trypanosoma cruzi) was below 20% throughout. Besides, the outcome in test [7] was inactive.

As for `C/C(=C\COCCCc1ccccc1)CC/C=C(\C)CCC(=O)N(C)C`, the Activity is recorded as 4.8% in the test with NIH3T3 [1]; 4.6% in the test with NIH3T3 [2]; above 50% in the test on NIH3T3 [11]; 2.8% with NIH3T3 [5]; 84.6% in the test with NIH3T3 [6]; 3.2% in the test with NIH3T3 [9]. In addition, the inhibition (in [10]; in test [12]; in the test with Trypanosoma cruzi) was below 20% each time.

On to `C/C(=C\COCCCc1ccccc1)CC/C=C(\C)CCCN(C)C`, for which the Activity in the test on NIH3T3 [1] was 5.5%; in the test on NIH3T3 [2] it was 27.9%; in the test with NIH3T3 [5], 30.4%; in the test on NIH3T3 [6], 31.3%; in the test with NIH3T3 [9], 5.5%. The IC50 against Lanosterol synthase [3] amounted to 1100 nM; in test [4], 470 nM; against Lanosterol synthase [8], 330 nM; on Lanosterol synthase ERG7, 450 nM.

As to `C/C(=C\COCCCc1cccc2ccccc12)CC/C=C(\C)CCCN(C)C`, the Activity stood at 6.6% in the test on NIH3T3 [1]; 12.5% in the test with NIH3T3 [2]; 30% with NIH3T3 [11]; 3.2% in the test on NIH3T3 [5]; 72.7% in the test with NIH3T3 [6]; 5% with NIH3T3 [9]. Also, the inhibition (in [10]; in the test on Trypanosoma cruzi) was below 20% throughout. The outcome in [7] was inactive. This compound also registered a half-inhibitory concentration (IC50) against Lanosterol synthase [8] of 10000 nM.

As to `CCCCCCOC/C=C(\C)CC/C=C(\C)CCCN(C)C`, the Activity in the test with NIH3T3 [1] came to 4.6%; in the test on NIH3T3 [2] it was 29.6%; with NIH3T3 [5], 22.3%; in the test with NIH3T3 [6] it was 35.5%; in the test with NIH3T3 [9] it was 7.9%. The half-maximal inhibitory concentration (IC50) against Lanosterol synthase [3] amounted to 850 nM; in test [4] it was 2700 nM; at Lanosterol synthase [8], 360 nM; at Lanosterol synthase ERG7 it was 1780 nM.
